M4 antag: human M4 muscarinic receptor antagonists, primary screen, CHO cells, Fluo-8 calcium fluorescence; Muscarinic acetylcholine receptor M4 (Homo sapiens), P08173; CHO-hM4 cells, ACh EC80; inhibition, % at 3 µM; 360,000 compounds, 0.73% hits;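 active = inhibition above its plate's cutoff, the mean inhibition of sample wells plus 3 SD, cut at about 27% in these data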;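 also: 0% = acetylcholine EC80 with DMSO and 100% = DMSO without agonist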
Target sequence (P08173 whole entry, looked up): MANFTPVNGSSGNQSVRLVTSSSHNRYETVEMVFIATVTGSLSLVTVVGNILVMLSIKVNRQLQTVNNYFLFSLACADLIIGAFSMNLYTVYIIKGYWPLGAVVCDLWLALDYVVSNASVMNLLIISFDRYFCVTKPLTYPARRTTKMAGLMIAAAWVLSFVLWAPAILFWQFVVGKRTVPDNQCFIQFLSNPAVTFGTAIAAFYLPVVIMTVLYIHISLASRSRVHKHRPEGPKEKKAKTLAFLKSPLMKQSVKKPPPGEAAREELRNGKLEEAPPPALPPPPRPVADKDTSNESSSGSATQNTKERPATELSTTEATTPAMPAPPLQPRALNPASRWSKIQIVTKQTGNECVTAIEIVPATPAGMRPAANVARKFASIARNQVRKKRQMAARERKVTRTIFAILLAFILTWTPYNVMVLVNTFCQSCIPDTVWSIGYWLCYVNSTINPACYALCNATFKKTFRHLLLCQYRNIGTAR
CHRM5 agonist: human M5 muscarinic receptor agonists, primary screen, CHO-K1 cells, Fluo-8 calcium fluorescence | Muscarinic acetylcholine receptor M5 (Homo sapiens), P08912 | CHO-K1 hM5 cells; 0% DMSO wells, 100% maximal acetylcholine response | activation, % at 3 µM | 360,000 compounds, 0.19% hits | AID 624037, 2012;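 active = activation above the run's mean over test compounds plus 3 SD, cut at about 23% in these data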;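 also: signal is peak over basal fluorescence ratio across the kinetic read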
CHRM4 agonist: human M4 muscarinic receptor agonists, primary screen, CHO-K1 cells, Fluo-8 calcium fluorescence; Muscarinic acetylcholine receptor M4 (Homo sapiens), P08173; CHO-K1 hM4/Gqi5; vehicle 0%, full acetylcholine response 100%; activation, % at 3 µM; 360,000 compounds, 0.14% hits;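 active = activation above the run mean over all test wells plus 3 SD, cut at about 32% in these data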;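 also: peak over basal fluorescence ratio per well then scaled between controls; 0% = DMSO wells and 100% = acetylcholine at EC100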
CHRM4 PAM: human M4 muscarinic receptor positive allosteric modulators, primary screen, CHO-K1 cells, Fluo-8 calcium fluorescence; Muscarinic acetylcholine receptor M4 (Homo sapiens), P08173; CHO-K1 hM4/Gqi5, ACh EC20; 0% = ACh EC20, 100% = maximal ACh; activation, % at 3 µM; 360,000 compounds, 0.4% hits;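 active = activation above its plate's cutoff, the mean activation of sample wells plus 3 SD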
CHRM5 PAM: human M5 muscarinic receptor positive allosteric modulators, primary screen, CHO-K1 cells, Fluo-8 calcium fluorescence; Muscarinic acetylcholine receptor M5 (Homo sapiens), P08912; CHO-K1 hM5, ACh EC20 PAM; 0% = ACh EC20, 100% = ACh EC100; activation, % at 3 µM; 360,000 compounds, 0.3% hits; AID 624038, 2012;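 active = activation above the run cutoff, the mean activation of all test compounds plus 3 SD, cut at about 18% in these data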
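Measured by: Fluo-8 calcium fluorescence; material: human M5 receptor in CHO-K1 cells; schedule: Post-acetylcholine fluorescence recording 140 s; benchmarks: low control EC20 acetylcholine (0%), high control EC100 acetylcholine (100%); read-out: Max/basal fluorescence ratio as % of EC20–EC100 ACh window; compound: single dose, 3 µM nominal final test concentration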
M5 antag: human M5 muscarinic receptor antagonists, primary screen, CHO cells, Fluo-8 calcium fluorescence; CHO-hM5 cells, ACh EC80; inhibition, % at 3 µM; 360,000 compounds, 0.59% hits;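 active = inhibition above a per-plate cutoff, the mean of that plate's test compounds plus 3 SD, cut at about 27% in these data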;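 also: 0% = acetylcholine EC80 with DMSO and 100% = DMSO without agonist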
* marks the source's active call; other numbers are inactive results. Shown are actives, neighbours in structure and some others; about 1.8% of the full set was active somewhere.

`O=[N+]([O-])c1cccc(/C=N/n2cnnc2)c1` gave M4 antag 7, CHRM5 agonist -1, CHRM4 agonist 0, CHRM4 PAM 20*, CHRM5 PAM 1 and M5 antag 4.
`O=C1NC[C@@H](CCCCN2C[C@H](Cc3ccc(O)cc3)N(CC3CCCCC3)C(=O)C2=O)N(CCC2CCCCC2)C1=O` gave M4 antag -5, CHRM5 agonist 37*, CHRM4 agonist 71*, CHRM4 PAM 8, CHRM5 PAM -6 and M5 antag 3.
For O=C(CSc1nc2ccccc2o1)NC1CCS(=O)(=O)C1 (centres undefined) the results were M4 antag -10, CHRM5 agonist 2, CHRM4 agonist 1, CHRM4 PAM 9, CHRM5 PAM -5 and M5 antag 13.
For CC(C)Cn1c(N)c(C(=O)COC(=O)CCc2nc3ccccc3c(=O)[nH]2)c(=O)n(C)c1=O the results were M4 antag 4, CHRM5 agonist 5, CHRM4 agonist 13, CHRM4 PAM 7, CHRM5 PAM -13 and M5 antag 6.
`Cn1c(N)c(-c2ccccc2)c2ccc([N+](=O)[O-])cc2c1=O` gave M4 antag 17, CHRM5 agonist 23, CHRM4 agonist 56*, CHRM4 PAM -20, CHRM5 PAM -9 and M5 antag 16.
Screening CC(=O)C1=C(C)NC(SCC(=O)c2ccc(F)cc2)=C(C#N)C1c1ccco1 (centres undefined) returned M4 antag -3, CHRM5 agonist 0, CHRM4 agonist 12, CHRM4 PAM 18*, CHRM5 PAM -6 and M5 antag 8.
`CCCCN1C(=O)C(=O)N(CC(=O)Nc2sc(C)c(C)c2C(=O)OC)C1=O` gave M4 antag 2, CHRM5 agonist -1, CHRM4 agonist 1, CHRM4 PAM 5, CHRM5 PAM 9 and M5 antag 4.
CCc1nn2c(=O)cc(COC(=O)c3ccc(SC)cc3OC)nc2s1 was read as M4 antag -5, CHRM5 agonist -7, CHRM4 agonist 4, CHRM4 PAM 8, CHRM5 PAM -2 and M5 antag 9.
`O=C(c1ccc2c(c1)OCCO2)N1CCCCC1` gave M4 antag 0, CHRM5 agonist 1, CHRM4 agonist 1, CHRM4 PAM 27*, CHRM5 PAM 3 and M5 antag -2.
CCOC(=O)N1CCN(CC(=O)N2c3ccccc3CC2C)CC1 (centres undefined) was read as M4 antag 31*, CHRM5 agonist 1, CHRM4 agonist 1, CHRM4 PAM -1, CHRM5 PAM 1 and M5 antag 1.
Screening O=C(CSc1ccc(F)cc1)NC(=O)NCc1ccccc1 returned M4 antag 1, CHRM5 agonist -1, CHRM4 agonist -1, CHRM4 PAM 2, CHRM5 PAM -2 and M5 antag 7.
`O=C(O)CCCNC(=O)CCCNC(=O)C(c1ccccc1)c1ccccc1` gave M4 antag -4, CHRM5 agonist -1, CHRM4 agonist 1, CHRM4 PAM 6, CHRM5 PAM 7 and M5 antag -5.
`CN(Cc1ccccc1)C(CNS(=O)(=O)c1ccccc1)c1ccccc1` (centres undefined) gave M4 antag -12, CHRM5 agonist -3, CHRM4 agonist -2, CHRM4 PAM -2, CHRM5 PAM -7 and M5 antag 5.
`CCOC(=O)N1CCC(N2CCCC(C(=O)c3cc(C)c(OC)c(C)c3)C2)CC1` (centres undefined) gave M4 antag 21, CHRM5 agonist -11, CHRM4 agonist 2, CHRM4 PAM -16, CHRM5 PAM -20 and M5 antag 36*.
CCc1ccc(OCC(=O)NNC(=O)c2cnccn2)c(Br)c1 was read as M4 antag -19, CHRM5 agonist -5, CHRM4 agonist 1, CHRM4 PAM 20*, CHRM5 PAM 3 and M5 antag -5.
Screening COCCCN1C(=O)C(CC(=O)NCc2cccs2)CC(C(=O)N(C)C)=C1C (centres undefined) returned M4 antag 6, CHRM5 agonist 0, CHRM4 agonist 0, CHRM4 PAM -3, CHRM5 PAM -2 and M5 antag 5.
For CC(C(=O)Nc1ccc2c(c1)OCCO2)N1Cc2ccccc2C1=O (centres undefined) the results were M4 antag -1, CHRM5 agonist -5, CHRM4 agonist 0, CHRM4 PAM 3, CHRM5 PAM -6 and M5 antag 24.
For COc1ccc(C)cc1NC(=O)CN(C)C1CCCCC1 the results were M4 antag -8, CHRM5 agonist -3, CHRM4 agonist -1, CHRM4 PAM -4, CHRM5 PAM -5 and M5 antag 12.
For COc1ccccc1/C=C/C=N/NC(=O)c1cc(-c2ccc(C)o2)[nH]n1 the results were M4 antag -8, CHRM5 agonist 4, CHRM4 agonist 7, CHRM4 PAM -19, CHRM5 PAM -10 and M5 antag 5.
Screening COc1ccc(CCC(=O)N2c3ccccc3N=C(c3ccc(C(F)(F)F)cc3)C2C(=O)NC(C)C)cc1 (centres undefined) returned M4 antag 2, CHRM5 agonist -3, CHRM4 agonist 1, CHRM4 PAM -1, CHRM5 PAM -4 and M5 antag -2.
Screening Cc1ccc(-c2c(C(=O)N/N=C/c3ccsc3)nnn2-c2nonc2N)cc1 returned M4 antag -8, CHRM5 agonist 26*, CHRM4 agonist 8, CHRM4 PAM -6, CHRM5 PAM 0 and M5 antag 0.
Nc1nc(SCC(=O)Nc2ccc(OC(F)(F)F)cc2)[nH]c(=O)c1NC(=O)c1ccc(Br)o1 was read as M4 antag -16, CHRM5 agonist -5, CHRM4 agonist 0, CHRM4 PAM 10, CHRM5 PAM -11 and M5 antag 34*.
For CN(Cc1cccnc1)C(=O)c1cc(COc2ccc3c(c2)CCCC3)on1 the results were M4 antag 0, CHRM5 agonist -1, CHRM4 agonist 15, CHRM4 PAM -12, CHRM5 PAM -18 and M5 antag 33*.
Screening COCCNC(=O)c1cccc(OC2CCN(Cc3ccc(C(C)C)cc3)CC2)c1 returned M4 antag 20, CHRM5 agonist -20, CHRM4 agonist 3, CHRM4 PAM -17, CHRM5 PAM -33 and M5 antag 12.

Screening results: PubChem BioAssay, The Scripps Research Institute Molecular Screening Center
